Measurements taken from ChEMBL document CHEMBL5705890, “Antitumor activity of an allosteric inhibitor of centromere-associated protein-E” (Proc Natl Acad Sci U S A, 2010).

Legend:
[1] = target: T1, Centromere-associated protein E (Homo sapiens, UniProt Q02224); test: Inhibition of ATPase activity of C-terminal 6-his-tagged CENP-E (2 to 340 residues)(unknown origin) expressed in Escherichia coli BL21(DE3) in presence of ATP
[2] = target: T1, Centromere-associated protein E; test: Uncompetitive binding affinity to microtubule-stimulated ATPase activity of C-terminal 6-his-tagged CENP-E (2 to 340 residues)(unknown origin) expressed in Escherichia coli BL21(DE3) assessed as apparent inhibition constant; settings: read-out: Ki(app)
Procedure, shortened: (§1)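 CENP-E motor domain (residues 2–340, C-terminal 6-his, from E. coli BL21(DE3)) run in MT-stimulated ATPase with 500 μM ATP, 5 μM paclitaxel-stabilized MT, 1 nM enzyme in PEM25 buffer, pH 6.8. Apparent Ki taken from the concentration-response curves with explicit correction for enzyme concentration.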

[3] = target: T1, Centromere-associated protein E; test: Uncompetitive-like binding affinity to C-terminal 6-his-tagged CENP-E (2 to 340 residues)(unknown origin) expressed in Escherichia coli BL21(DE3) assessed as apparent inhibition constant in presence of ATP; settings: read-out: Ki(app)
[4] = target: T1, Centromere-associated protein E; test: Inhibition of microtubule-stimulated ATPase activity of C-terminal 6-his-tagged CENP-E (2 to 340 residues)(unknown origin) expressed in Escherichia coli BL21(DE3) in presence of ATP
Procedure, shortened: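 Steady-state ATPase of CENP-E motor domain, residues 2–340 with C-terminal 6-His tag, expressed in E. coli BL21(DE3). Run at 1 nM enzyme, 500 μM ATP and 5 μM paclitaxel-stabilized microtubules in PEM25 (25 mM PIPES-K pH 6.8, 2 mM MgCl2, 1 mM EGTA) plus 10 μM paclitaxel. IC50 taken from concentration-response curves.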

[5] = target: Centromere-associated protein E (Mus musculus, UniProt Q6RT24); test: Binding affinity to wild-type mouse CENP-E assessed as inhibition constant
[6] = target: T1, Centromere-associated protein E; test: Binding affinity to wild-type human CENP-E assessed as inhibition constant; procedure, shortened: as §1
[7] = target: Centromere-associated protein E (Homo sapiens, UniProt Q02224, I182L/K184T/T183A); test: Binding affinity to human CENP-E I182L/T183A/K184T mutant assessed as inhibition constant
Sequence of Centromere-associated protein E (Homo sapiens, UniProt Q02224, I182L/K184T/T183A) (Q02224 whole entry I182L/T183A/K184T): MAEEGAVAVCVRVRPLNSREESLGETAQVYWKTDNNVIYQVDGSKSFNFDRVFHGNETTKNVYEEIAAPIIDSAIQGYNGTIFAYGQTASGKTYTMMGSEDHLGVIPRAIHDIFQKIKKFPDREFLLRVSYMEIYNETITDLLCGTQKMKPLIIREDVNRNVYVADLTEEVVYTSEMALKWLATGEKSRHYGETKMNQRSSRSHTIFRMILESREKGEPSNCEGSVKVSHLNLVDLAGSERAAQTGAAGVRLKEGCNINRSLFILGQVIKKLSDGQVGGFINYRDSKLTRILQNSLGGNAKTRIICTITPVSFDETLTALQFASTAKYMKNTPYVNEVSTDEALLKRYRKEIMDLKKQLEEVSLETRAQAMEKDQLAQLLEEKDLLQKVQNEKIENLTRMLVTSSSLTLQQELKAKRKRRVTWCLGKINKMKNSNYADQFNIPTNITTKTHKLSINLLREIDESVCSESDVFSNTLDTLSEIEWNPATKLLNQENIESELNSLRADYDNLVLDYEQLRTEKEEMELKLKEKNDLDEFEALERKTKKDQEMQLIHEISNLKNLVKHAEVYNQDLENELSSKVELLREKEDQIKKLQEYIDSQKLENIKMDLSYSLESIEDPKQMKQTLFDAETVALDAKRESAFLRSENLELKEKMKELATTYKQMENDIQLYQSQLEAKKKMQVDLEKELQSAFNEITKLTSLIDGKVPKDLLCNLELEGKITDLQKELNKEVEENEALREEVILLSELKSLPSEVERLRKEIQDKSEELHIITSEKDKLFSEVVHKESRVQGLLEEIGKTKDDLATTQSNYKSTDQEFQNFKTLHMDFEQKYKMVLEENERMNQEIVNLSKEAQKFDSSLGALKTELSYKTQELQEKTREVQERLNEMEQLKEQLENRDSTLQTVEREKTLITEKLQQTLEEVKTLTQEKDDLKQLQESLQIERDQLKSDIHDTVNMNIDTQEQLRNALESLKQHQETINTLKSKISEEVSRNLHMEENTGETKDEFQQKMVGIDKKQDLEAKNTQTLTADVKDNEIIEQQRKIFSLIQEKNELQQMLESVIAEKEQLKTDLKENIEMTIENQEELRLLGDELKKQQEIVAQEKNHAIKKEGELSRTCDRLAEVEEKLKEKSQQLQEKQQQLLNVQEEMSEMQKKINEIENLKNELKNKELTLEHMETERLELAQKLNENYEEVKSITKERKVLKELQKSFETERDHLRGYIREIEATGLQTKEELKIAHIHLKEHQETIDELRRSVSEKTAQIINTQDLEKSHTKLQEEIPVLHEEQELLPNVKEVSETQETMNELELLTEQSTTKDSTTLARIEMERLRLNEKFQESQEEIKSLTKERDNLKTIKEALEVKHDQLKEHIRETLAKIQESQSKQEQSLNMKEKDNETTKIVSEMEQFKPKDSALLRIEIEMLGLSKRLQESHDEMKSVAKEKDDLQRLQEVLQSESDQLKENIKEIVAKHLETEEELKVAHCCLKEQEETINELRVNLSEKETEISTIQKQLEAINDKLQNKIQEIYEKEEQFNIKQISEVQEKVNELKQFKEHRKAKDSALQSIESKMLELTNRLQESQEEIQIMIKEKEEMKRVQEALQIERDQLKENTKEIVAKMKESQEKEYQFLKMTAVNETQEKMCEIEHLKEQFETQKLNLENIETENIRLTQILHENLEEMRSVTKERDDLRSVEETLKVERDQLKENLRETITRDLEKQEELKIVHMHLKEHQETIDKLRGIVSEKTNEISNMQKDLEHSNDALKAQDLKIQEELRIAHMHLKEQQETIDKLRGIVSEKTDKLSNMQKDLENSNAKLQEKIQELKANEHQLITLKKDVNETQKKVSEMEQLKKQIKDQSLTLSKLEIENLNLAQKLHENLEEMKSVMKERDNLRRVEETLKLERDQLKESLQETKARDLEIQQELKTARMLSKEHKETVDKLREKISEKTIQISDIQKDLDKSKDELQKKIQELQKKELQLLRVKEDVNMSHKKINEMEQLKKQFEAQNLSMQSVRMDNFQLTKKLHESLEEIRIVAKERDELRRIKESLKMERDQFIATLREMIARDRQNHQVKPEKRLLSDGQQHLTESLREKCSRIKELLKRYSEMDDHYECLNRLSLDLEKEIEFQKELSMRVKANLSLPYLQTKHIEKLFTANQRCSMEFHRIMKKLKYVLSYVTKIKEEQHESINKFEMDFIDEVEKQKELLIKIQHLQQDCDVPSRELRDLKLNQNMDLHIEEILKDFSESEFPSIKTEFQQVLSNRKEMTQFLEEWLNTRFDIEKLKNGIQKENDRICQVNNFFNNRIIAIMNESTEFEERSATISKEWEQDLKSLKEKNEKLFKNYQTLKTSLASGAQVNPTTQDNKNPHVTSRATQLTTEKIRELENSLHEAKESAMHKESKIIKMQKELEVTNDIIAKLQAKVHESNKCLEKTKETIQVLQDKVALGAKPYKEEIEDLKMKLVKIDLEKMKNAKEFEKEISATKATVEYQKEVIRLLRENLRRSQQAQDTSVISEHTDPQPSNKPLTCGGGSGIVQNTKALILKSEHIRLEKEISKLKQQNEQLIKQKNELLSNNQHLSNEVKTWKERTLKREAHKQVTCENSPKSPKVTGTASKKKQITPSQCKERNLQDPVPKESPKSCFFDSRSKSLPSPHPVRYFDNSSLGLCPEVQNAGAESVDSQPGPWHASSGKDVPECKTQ

Centromere protein E = Centromere protein E (Canis lupus familiaris, UniProt A0A8P0P634); test: Binding affinity to wild-type dog CENP-E assessed as inhibition constant
Sequence of Centromere protein E (A0A8P0P634 whole entry, the tested form may be a part): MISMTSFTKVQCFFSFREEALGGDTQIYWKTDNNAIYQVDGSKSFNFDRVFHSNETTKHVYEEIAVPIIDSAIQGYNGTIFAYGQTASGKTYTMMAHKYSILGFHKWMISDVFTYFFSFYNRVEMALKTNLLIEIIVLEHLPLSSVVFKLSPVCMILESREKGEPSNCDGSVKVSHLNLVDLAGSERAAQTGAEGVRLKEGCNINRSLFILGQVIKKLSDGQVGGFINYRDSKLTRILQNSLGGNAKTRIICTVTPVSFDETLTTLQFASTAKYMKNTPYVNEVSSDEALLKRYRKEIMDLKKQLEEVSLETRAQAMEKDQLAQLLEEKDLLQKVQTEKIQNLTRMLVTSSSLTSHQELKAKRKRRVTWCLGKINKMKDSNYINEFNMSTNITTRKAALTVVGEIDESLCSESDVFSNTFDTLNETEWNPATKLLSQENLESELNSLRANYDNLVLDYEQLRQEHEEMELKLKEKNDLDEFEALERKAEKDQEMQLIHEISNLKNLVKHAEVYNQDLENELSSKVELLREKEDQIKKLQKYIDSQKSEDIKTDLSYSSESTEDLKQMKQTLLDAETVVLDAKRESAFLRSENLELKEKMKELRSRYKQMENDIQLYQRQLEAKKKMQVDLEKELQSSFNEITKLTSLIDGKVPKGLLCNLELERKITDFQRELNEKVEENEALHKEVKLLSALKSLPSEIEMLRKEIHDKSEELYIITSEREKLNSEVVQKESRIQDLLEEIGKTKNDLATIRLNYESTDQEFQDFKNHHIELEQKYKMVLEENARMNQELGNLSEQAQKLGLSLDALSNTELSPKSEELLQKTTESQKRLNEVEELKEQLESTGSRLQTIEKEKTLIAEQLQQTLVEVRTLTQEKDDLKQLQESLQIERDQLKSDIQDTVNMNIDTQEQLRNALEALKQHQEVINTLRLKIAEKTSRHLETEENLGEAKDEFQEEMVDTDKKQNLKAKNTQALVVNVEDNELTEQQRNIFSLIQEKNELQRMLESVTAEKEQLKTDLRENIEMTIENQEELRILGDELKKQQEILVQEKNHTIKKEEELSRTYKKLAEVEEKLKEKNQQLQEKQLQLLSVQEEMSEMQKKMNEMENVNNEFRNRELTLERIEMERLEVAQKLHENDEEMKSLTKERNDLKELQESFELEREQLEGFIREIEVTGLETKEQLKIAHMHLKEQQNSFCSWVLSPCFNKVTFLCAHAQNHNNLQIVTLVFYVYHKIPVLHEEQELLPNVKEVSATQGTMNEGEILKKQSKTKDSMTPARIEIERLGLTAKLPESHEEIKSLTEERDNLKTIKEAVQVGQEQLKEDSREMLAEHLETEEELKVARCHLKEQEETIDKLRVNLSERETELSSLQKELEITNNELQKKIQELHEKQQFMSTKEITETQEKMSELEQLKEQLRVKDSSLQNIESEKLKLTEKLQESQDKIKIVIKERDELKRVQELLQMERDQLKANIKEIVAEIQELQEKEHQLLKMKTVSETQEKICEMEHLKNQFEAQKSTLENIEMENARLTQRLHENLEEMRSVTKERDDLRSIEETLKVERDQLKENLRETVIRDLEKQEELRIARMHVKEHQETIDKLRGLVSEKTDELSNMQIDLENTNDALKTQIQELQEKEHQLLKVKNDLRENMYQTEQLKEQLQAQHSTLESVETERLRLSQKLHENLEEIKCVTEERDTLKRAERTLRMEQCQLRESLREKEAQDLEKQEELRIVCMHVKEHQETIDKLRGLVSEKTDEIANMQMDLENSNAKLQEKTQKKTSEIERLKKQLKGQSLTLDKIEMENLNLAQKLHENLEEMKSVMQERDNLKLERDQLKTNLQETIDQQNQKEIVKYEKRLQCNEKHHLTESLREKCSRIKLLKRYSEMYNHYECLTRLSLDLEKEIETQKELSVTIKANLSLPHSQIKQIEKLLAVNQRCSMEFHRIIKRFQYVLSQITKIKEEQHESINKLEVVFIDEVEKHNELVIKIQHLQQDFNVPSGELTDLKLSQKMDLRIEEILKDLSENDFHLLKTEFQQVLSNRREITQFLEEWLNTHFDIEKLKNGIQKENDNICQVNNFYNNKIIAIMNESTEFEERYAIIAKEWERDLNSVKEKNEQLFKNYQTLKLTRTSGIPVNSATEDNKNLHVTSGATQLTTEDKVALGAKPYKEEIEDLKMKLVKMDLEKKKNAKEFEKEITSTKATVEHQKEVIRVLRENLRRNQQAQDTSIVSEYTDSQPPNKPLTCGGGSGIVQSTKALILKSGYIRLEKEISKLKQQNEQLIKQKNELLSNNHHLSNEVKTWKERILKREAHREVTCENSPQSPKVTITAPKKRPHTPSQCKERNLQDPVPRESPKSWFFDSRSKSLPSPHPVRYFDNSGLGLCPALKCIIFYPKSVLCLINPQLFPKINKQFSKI

[8] = target: T1, Centromere-associated protein E; test: Competitive-like binding affinity to C-terminal 6-his-tagged CENP-E (2 to 340 residues)(unknown origin) expressed in Escherichia coli BL21(DE3) assessed as apparent inhibition constant in presence of ATP; settings: read-out: Ki(app)

T1 sequence (Q02224 whole entry, the tested form may be a part): as the sequence (Q02224 whole entry I182L/T183A/K184T) above, with L182I, A183T, T184K counted along it

IC50 [1] | Ki [2] | Ki [3] | IC50 [4] | Ki [5] | Ki [6] | Ki [7] | Ki (Centromere protein E) | Ki [8] | SMILES
7370 nM | 4.7 nM | 4.2 nM | 3.7 nM | – | – | – | – | – | Cc1cccn2cc(-c3ccc(C[C@@H](CCO)NC(=O)c4ccc(OC(C)C)c(C#N)c4)cc3)nc12
– | – | – | 550 nM | 89 nM | 4.2 nM | 73 nM | 2.4 nM | 4400 nM | CNC(=O)C(Cc1ccc(C(=O)c2ccccc2)cc1)NC(=O)c1ccc(OC(C)C)c(Cl)c1 (stereo not given)
